According to ChEMBL document CHEMBL4396878, “Mechanisms of Specific versus Nonspecific Interactions of Aggregation-Prone Inhibitors and Attenuators” (J Med Chem, 2019):
One block for each compound: values may come before it. Active and inactive are the calls of the source. The rule behind the calls is not given here.

Experiments:
[1] = Binding affinity to Triton-X 100 assessed as line broadening at 150 uM by 1H-NMR spectra analysis
[2] = Binding affinity to Triton-X 100 assessed as change in chemical shift at 150 uM by 1H-NMR spectra analysis
[3] = Binding affinity to Triton-X 100 assessed as peak size of aggregate at 1:2 ratio of Triton-X 100 to compound by dynamic light scattering analysis
In short: (§1)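 Dynamic light scattering in NMR buffer, samples filtered through 0.22 μm and centrifuged 5 min at 13 500 rpm before measurement. Autocorrelation accumulated 150 s at a 173° scattering angle, in replicates of 3–5, with water viscosity used in analysis; intensity or volume size distributions reported.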

[4] = Binding affinity to Triton-X 100 assessed as intra-molecular saturation transfer at 500 uM at 8.61 ppm by STD spectra analysis
In short: (§2)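 STD NMR, saturation by a train of 40 Gaussian pulses of 50 ms each; selective on-resonance irradiation at the stated ppm (TX at 7.48 ppm), off-resonance at 30 ppm, interleaved and subtracted by phase cycling. 32K points, 16 ppm width centred at 4.7 ppm, 256 scans, 16 dummy scans, 0.1 s recycle delay (~15 min); 3 Hz exponential line broadening.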

[5] = Binding affinity to Triton-X 100 assessed as compound-complex formation at 500 uM by NOESY spectra analysis
In short: (§3)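 2D NOESY and ROESY of 100 μM ESI with 0.025% Triton X-100 or 500 μM ESI with 0.05% Triton X-100; 2K × 512 complex points, 12 ppm spectral width centred at 4.7 ppm, intra- and intermolecular cross-peaks mapped.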

[6] = Binding affinity to Triton-X 100 assessed as inter-molecular saturation transfer at 500 uM at 8.61 ppm by STD spectra analysis; in short: as §2
[7] = Binding affinity to Triton-X 100 assessed as intra-molecular cross relaxation at 500 uM by NOESY spectra analysis; in short: as §3
[8] = Binding affinity to Triton-X 100 assessed as inter-molecular cross relaxation at 500 uM by NOESY spectra analysis; in short: as §3
[9] = Binding affinity to Triton-X 100 at 500 uM measured after 14 hrs by NOESY spectra analysis; in short: as §3
[10] = Binding affinity to Triton-X 100 assessed as peak size of aggregate at 1:1 ratio of Triton-X 100 to compound by dynamic light scattering analysis; in short: as §1
[11] = Binding affinity to Triton-X 100 assessed as change in chemical shift at 100 uM by 1H-NMR spectra analysis
[12] = Aggregation property of the compound assessed as shift in peak width by 1H-NMR analysis; format: physicochemical
In short: (§4)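 Line widths, chemical shifts and peak intensities tracked; CAC taken as the concentration where intensities deviate from linear dependence, or, for line width, the minimal concentration that increases peak width.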

[13] = Aggregation property of the compound in NMR buffer assessed as aggregate size at 500 uM by dynamic light scattering analysis; format: physicochemical; in short: as §1
[14] = target: T1, Rap guanine nucleotide exchange factor 3 (Homo sapiens, UniProt O95398); test: Binding affinity to human EPAC1 cAMP binding domain (149 to 318 residues) in presence of human serum albumin by [15N-1H]HSQC spectroscopic analysis; conditions: read-out: Kd(app)
T1 sequence (O95398 whole entry): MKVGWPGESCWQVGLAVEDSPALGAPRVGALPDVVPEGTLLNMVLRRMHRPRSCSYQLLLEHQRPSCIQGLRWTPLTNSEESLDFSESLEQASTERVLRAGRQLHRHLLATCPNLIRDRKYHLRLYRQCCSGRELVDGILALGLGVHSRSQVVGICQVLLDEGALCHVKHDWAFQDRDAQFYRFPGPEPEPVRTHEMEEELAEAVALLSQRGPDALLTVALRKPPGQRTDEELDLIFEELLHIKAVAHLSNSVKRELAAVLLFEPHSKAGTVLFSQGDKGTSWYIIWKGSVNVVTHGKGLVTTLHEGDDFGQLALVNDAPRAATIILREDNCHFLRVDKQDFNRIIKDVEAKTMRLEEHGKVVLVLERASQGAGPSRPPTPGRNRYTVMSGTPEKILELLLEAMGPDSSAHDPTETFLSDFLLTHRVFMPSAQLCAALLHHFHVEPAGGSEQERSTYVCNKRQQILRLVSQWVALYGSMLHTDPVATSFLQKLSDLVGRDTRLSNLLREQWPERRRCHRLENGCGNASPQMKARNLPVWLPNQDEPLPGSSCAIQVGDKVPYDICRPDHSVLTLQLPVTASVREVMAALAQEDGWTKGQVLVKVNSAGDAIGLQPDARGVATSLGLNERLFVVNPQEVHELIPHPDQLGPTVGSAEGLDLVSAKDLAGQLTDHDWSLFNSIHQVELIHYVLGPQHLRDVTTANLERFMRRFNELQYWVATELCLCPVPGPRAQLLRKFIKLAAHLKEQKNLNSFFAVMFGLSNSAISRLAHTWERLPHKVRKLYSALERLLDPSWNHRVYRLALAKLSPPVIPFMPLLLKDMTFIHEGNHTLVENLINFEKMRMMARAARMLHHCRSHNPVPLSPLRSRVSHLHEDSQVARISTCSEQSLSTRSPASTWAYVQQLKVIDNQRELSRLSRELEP
In short: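 100 μM human EPAC1 CBD (149–318) in NMR buffer (Tris pH 7.6) was titrated with inhibitor in the presence of globulin- and fatty-acid-free human serum albumin at stated stoichiometric ratios. Chemical shift differences and peak intensities normalised to ligand-free sample (I/I0, averaged over residues) were tracked. Errors came from propagated signal-to-noise.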

[15] = target: T1, Rap guanine nucleotide exchange factor 3; test: Binding affinity to human EPAC1 cAMP binding domain (149 to 318 residues) by [15N-1H]HSQC spectroscopic analysis
Albumin [16] = target: T2, Albumin (Homo sapiens, UniProt P02768); test: Displacement of dansylated arginine from human serum albumin at <150 uM by fluorescence assay
In short: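 Competition of ligand against 100 μM dansyl-arginine (Sudlow site 1, 1:1 stoichiometry) bound to 2.5 μM HSA. Excitation 370 nm, emission 460 nm. Apparent Kd fitted by Wang's method using least squares, assuming no other ligand sites on HSA, so treated as a maximum apparent value.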

Albumin [17] = target: T2, Albumin; test: Binding affinity to human serum albumin assessed as line broadening at 200 uM by 1D 1H NMR analysis
[18] = Aggregation property of the compound in NMR buffer assessed as diameter of aggregate at 500 uM by dynamic light scattering analysis; format: physicochemical; in short: as §1
[19] = Aggregation property of the compound in NMR buffer assessed as amorphous morphology at 200 uM by uranyl acetate staining-based transmission electron microscopic analysis; format: physicochemical
Albumin [20] = target: T2, Albumin; test: Displacement of dansylated phenylalanine from human serum albumin at <150 uM by fluorescence assay
In short: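 Competition of ligand against 100 μM dansyl-phenylalanine (binds Sudlow sites 1 and 2) bound to 2.5 μM HSA. Excitation 370 nm, emission 480 nm. Fractional saturation modelled with two sites, free HSA assumed negligible; least-squares fit with no further ESI sites, giving maximum apparent dissociation constants.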

[21] = Aggregation property of the compound assessed as change in chemical shift by 1H-NMR analysis; format: physicochemical; in short: as §4
Albumin [22] = target: T2, Albumin; test: Binding affinity to human serum albumin assessed as inhibition of compound aggregation at 500 uM by dynamic light scattering analysis; in short: as §1
[23] = Aggregation property of the compound assessed as change in peak intensity by measuring concentration at which peak intensities deviated from the linear correlation by 1H-NMR analysis; format: physicochemical; in short: as §4
Albumin [24] = target: T2, Albumin; test: Displacement of ANS from human serum albumin at <150 uM by fluorescence assay
In short: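 Fluorescence competition: 2.5 μM HSA with 5 or 100 μM ANS, ligand added over a concentration range. Excitation 360 nm; emission read at 460 and 480 nm to check for blue shift. Signal normalized between ANS alone (minimum) and HSA:ANS (maximum).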

[25] = Aggregation property of the compound assessed as change in saturation transfer at 100 uM irradiated at 8.61 ppm by STD NMR spectra analysis; format: physicochemical; in short: as §2
[26] = Aggregation property of the compound in NMR buffer at 50 to 250 uM by surface plasmon resonance analysis; format: physicochemical
In short: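 SPR on a nonfunctionalized gold nanoparticle sensor; samples in NMR buffer with DMSO at 1.25%, injected at 33 μL/min alongside matched DMSO controls (with HSA where present, 25 μM), in duplicate. Surface regenerated only after HSA-containing injections.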

Albumin [27] = target: T2, Albumin; test: Displacement of [13C]oleic acid from human serum albumin by CH-HSQC spectra analysis
In short: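 Fatty-acid-free recombinant HSA at 250 μM in sodium phosphate buffer (20 mM NaPO4, pH 7.6, 50 mM NaCl, D2O), 37 °C for 30 min. 13C-oleic acid (100 mM stock in DMSO-d6, warmed to 50 °C for 10 min) added to 1.5 mM, then 2 h at 37 °C. CH-HSQC at 298 K; loss of site-specific cross-peaks A–H scored.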

[28] = Binding affinity to Triton-X 100 assessed as peak intensity loss at 150 uM by 1H-NMR spectra analysis
[29] = Binding affinity to Triton-X 100 assessed as line broadening at 150 uM by 1H-NMR analysis

T2 sequence (P02768 whole entry): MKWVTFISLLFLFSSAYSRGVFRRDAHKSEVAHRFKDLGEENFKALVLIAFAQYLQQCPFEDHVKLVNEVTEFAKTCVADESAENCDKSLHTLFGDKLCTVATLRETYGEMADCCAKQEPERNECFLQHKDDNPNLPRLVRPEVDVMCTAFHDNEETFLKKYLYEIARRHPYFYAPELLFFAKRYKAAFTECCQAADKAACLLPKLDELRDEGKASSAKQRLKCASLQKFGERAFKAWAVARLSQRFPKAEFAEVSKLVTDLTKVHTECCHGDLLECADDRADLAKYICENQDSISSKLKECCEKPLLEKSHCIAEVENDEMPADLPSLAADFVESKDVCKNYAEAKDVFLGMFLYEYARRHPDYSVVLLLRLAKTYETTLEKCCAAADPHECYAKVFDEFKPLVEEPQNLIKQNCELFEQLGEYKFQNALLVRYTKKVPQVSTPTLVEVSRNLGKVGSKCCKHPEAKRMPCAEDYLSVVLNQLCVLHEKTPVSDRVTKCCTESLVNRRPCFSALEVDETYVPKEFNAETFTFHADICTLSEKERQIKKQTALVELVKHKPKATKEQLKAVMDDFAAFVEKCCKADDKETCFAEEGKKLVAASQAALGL

SMILES: C[C@@H]1CCc2c(cc(Br)c(F)c2Br)N1C=O [listing 1 of 2 here]
Activity [3]: 70 nm | Activity [4]: Active | Activity [5]: Active | Activity [6]: Active | Activity [7]: Active | Activity [8]: Active | Activity [9]: inactive | Activity [10]: 10 nm

SMILES: C[C@@H]1CCc2c(cc(Br)c(F)c2Br)N1C=O (stereo in doubt; trans)
Activity [11]: 0.02 ppm

SMILES: C[C@@H]1CCc2c(cc(Br)c(F)c2Br)N1C=O (stereo in doubt; cis)
Activity [11]: < 0.34 ppm

SMILES: C[C@@H]1CCc2c(cc(Br)c(F)c2Br)N1C=O [listing 2 of 2 here]
Activity [12]: Not Active | Activity [13]: 90 to 600 nm | Kd [14]: 757 to 1980 µM | Kd [15]: 124 to 184 µM | Activity (Albumin [16]): Not Active | Activity (Albumin [17]): Active | Activity [18]: 250 nm | Activity [19]: Active | Activity (Albumin [20]): Not Active | Activity [21]: Not Active | inhibition (INH) (Albumin [22]): Active | Activity [23]: 150 µM | Activity (Albumin [24]): Not Active | Activity [25]: Not Active | Activity [26]: Not Active | Activity (Albumin [27]): Active

SMILES: Clc1ccccc1C(c1ccccc1)(c1ccccc1)n1ccnc1
Activity [28]: Active | Activity [1]: Active | Activity [2]: Active

Results, then the compound that gave them:

Activity [1]: Active | Activity [2]: Active
SMILES: O=C(O)c1cc(-c2ccc(F)cc2F)ccc1O

Activity [28]: Active | Activity [1]: Active | Activity [2]: Active
SMILES: O=C(OCc1ccccc1)c1ccccc1

Activity [1]: inactive | Activity [2]: inactive
SMILES: Nc1nnc(-c2cccc(Cl)c2Cl)c(N)n1

Activity [28]: Active | Activity [1]: Active | Activity [29]: Active | Activity [2]: Active
SMILES: Clc1ccc(COC(Cn2ccnc2)c2ccc(Cl)cc2Cl)c(Cl)c1 (stereo not given)

Activity [28]: Active | Activity [1]: Active | Activity [2]: Active
SMILES: COC(=O)C1=C(C)NC(C)=C(C(=O)OCCN(C)Cc2ccccc2)C1c1cccc([N+](=O)[O-])c1 (stereo not given)

Activity [1]: Active | Activity [2]: Active
SMILES: O=S(=O)(O)c1cccc2cccc(Nc3ccccc3)c12
